According to paper PMC5758876 (Nucleic Acids Research, 2017):

Experiments:
Δswi6 = test: Drug sensitivity serial dilution; format: cell-based, fission yeast Schizosaccharomyces pombe; conditions: 0 and 6 mM HU, 10-fold serial dilution; compared with Δrik1, Δcid12, Δchp1
Summary of the method: (§1)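 Deletion strains were cultured overnight to mid-log phase in YEA broth (3% glucose, 0.5% yeast extract, 75 mg/l adenine) and set to 1 × 10^7 cells/ml. Each culture went through five ten-fold serial dilution steps, and 3 μl spots were placed on HU-containing plates to assess growth.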

Δcid12 = test: Drug sensitivity serial dilution; format: cell-based, fission yeast Schizosaccharomyces pombe; conditions: 0 and 6 mM HU, 10-fold serial dilution
Summary of the method: as §1

Δchp1 = test: Drug sensitivity serial dilution; format: cell-based, fission yeast Schizosaccharomyces pombe; conditions: 0 and 6 mM HU, 10-fold serial dilution
Summary of the method: (§2)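 Strains were grown overnight in YEA broth (3% glucose, 0.5% yeast extract, 75 mg/l adenine) to mid-log phase and adjusted to 1 × 10^7 cells/ml. Five ten-fold serial dilutions were made, and 3 μl of each was spotted onto plates with 0 or 6 mM HU.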

Δrik1 = test: Drug sensitivity serial dilution; format: cell-based, fission yeast Schizosaccharomyces pombe; conditions: 0 and 6 mM HU, 10-fold serial dilution
Summary of the method: as §1

Y41FΔago1 = test: Drug sensitivity serial dilution; format: cell-based, fission yeast Schizosaccharomyces pombe; conditions: 0 and 6 mM HU, 10-fold serial dilution
Summary of the method: as §2

Y41FΔchp1 = test: Drug sensitivity serial dilution; format: cell-based, fission yeast Schizosaccharomyces pombe; conditions: 0 and 6 mM HU, 10-fold serial dilution
Summary of the method: as §2

Δclr3 = test: Drug sensitivity serial dilution; format: cell-based, fission yeast Schizosaccharomyces pombe; conditions: 0 and 6 mM HU, 10-fold serial dilution; compared with Δrik1, Δcid12, Δchp1
Summary of the method: as §1

GFP-tagged Chp1 = test: Peptide pull-down from Chp1GFP whole cell extracts; format: binding, fission yeast Schizosaccharomyces pombe; conditions: western blot, n=3
[1] = target: biotinylated histone H3 N-terminal peptide harbouring a phosphorylated Y41; test: pull-down

With NC(=O)NO [HU, hydroxyurea] the “HU sensitivity (in words)” value (Δswi6) was “milder or no hypersensitivity”, the “HU sensitivity (in words)” value (Δcid12) was “HU hypersensitivity” and the “HU sensitivity (in words)” value (Δchp1) was “HU hypersensitivity”. The “HU sensitivity (in words)” value (Δrik1) was “HU hypersensitivity”, the “HU sensitivity of double mutant relative to Δago1 (in words)” value (Y41FΔago1) was “strongly suppressed HU hypersensitivity” and the “HU sensitivity of double mutant relative to Δchp1 (in words)” value (Y41FΔchp1) was “strongly suppressed HU hypersensitivity”. The “HU sensitivity (in words)” value (Δclr3) was “milder or no hypersensitivity”.

For “AAPATGGVKKPH RY(p)RPGTVALR EIRRYQKSTE [Y41p]”, the “Chp1-GFP association, phosphorylated versus unmodified (Y41F) peptide (in words)” value (GFP-tagged Chp1) was “This observation was confirmed”.

B1: Chp1, endogenous (natural protein)
chain: MVSVKPLPDIDSNEGETDADVYEVEDILADRVNKNGINEYYIKWAGYDWYDNTWEPEQNLFGAEKVLKKWKKRKKLIAKGLLEPFDAEDNEAKKMKREKEILRQQRQKRKSELTQLSQKVKEKFKKMRKKPARRIVTIANDEEEEDDQTMDEDAFERKSMQGELKERNLTDKTSTLSTSFGETSPDVNPFYLSEWPTVTDSILLSKSLSSDAIPLKNGEIKSTMLMPSDSDNSVPGIQNSNNLENTGAFVENANSPQSNTPLSTFRHSSPLSLSPVITSDNDVANSLFFSNSTPLPSSLKIKKEAPKLETHTILVSDNSGSLTKQDILSYFAFIKGNIEVFFLKSPKKDKVCNMAYIQFDSIEQAKLAYDKGHPSWHVTLVKGKISTDMEECKVSKSILKTTPSKKANARSVSFTQTTTDTLSESEKFASNVDLDENFDFNVNVTNEDAKQLKKSVIGSSWTTVNNDWNSVSKSDQTFENDGASKVVPAGNITLNSDNSLHHSISESEDLSSASTLSDYFRFVLRVGKSLYYAGELSFDISKLKAETEHQQLLRSLVSCKQVDVLRFVTSQYLEVFGTCLTKVLSGSLCIRSDVDMTHFKNILNRGNGAGIVLGSNYTLLLFTEDNNALMNLYDCQGQSNSPFWMVIFEPLESILVEWSAKNLRPKKPYHKSQSYLSYLLQLGHIDLHKIGAFQATQILIVSKQPSPEAEELEDTFREAAIPTFRGLEIPESLFLSQNVFVFLNVSLEDDFDQLQFLTLAKRKSCKFFLFGLSLPLKSPNDSHVGTDFKKNNEPLDKLTYSQYLRPMFPKGGVVSVTLSALIKTPRLLELISPFLEIKKDSWILILPPSIVDMVKSYFVTNNPDKSLLEIQNLLNTLQRYLTNPALKNVTLYQDWDIVIDDSADVSLASTLQLYQKKNYDKYRRFVLIHELKNELTPVNGLDIVDYDEFKETFMRAIGLK
B1 showed a fold change against the unmodified (Y41F) peptide [1] of 2.62 fold.
